Assay [1] can be described thus: (§1) Fractional inhibitory concentration (FIC) tested against RCS cells, isolate from Brazil. The class given is functional, Plasmodium falciparum. The essentials:
(§2)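 Parasite growth read by [3H]hypoxanthine incorporation in erythrocytes at 0.2% parasitemia and 1% hematocrit. Medium: folate- and PABA-free RPMI-1640 with 10% heat-inactivated human plasma or Albumax. Cultures were kept at 37 °C under 5% CO2/5% O2/90% N2, with label added at 42 h and 66 h total incubation. Counts were taken after freeze-thaw harvest, IC50 came from nonlinear logistic fits, and FIC index was derived from isobologram.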

In assay [2] the test system is Plasmodium falciparum. The assay can be described thus: Fractional inhibitory concentration (FIC) tested against TM91C235 isolate. It counts as functional. A digest of the protocol:
as §2

Assay [3] relates to Plasmodium falciparum. The assay can be described thus: Fractional inhibitory concentration (FIC) against Plasmodium falciparum W2 of equimolar (1:1) combination dose with chloroquine. It counts as functional. A digest of the protocol: as §2
A short description of assay [4]: (§3) Fractional inhibitory concentration (FIC) tested against Peruvian PC49 cells, isolate from South America. The class given is functional, Plasmodium falciparum. A digest of the protocol:
as §2

Assay [5] has as its system Plasmodium falciparum. Description: In vitro anti-MDR effect in chloroquine resistant TM91C235 cell lines at 5000 ng/ml concentration in the presence of 10 ng/mL chloroquine. The class given is functional. The essentials:
(§4)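 Test agent was combined with chloroquine at 10 ng/mL. TM91C235 was cultured in erythrocytes at 0.2% parasitemia and 1% hematocrit, in folate- and PABA-free RPMI-1640, for 66 h at 37 °C under 5% CO2/5% O2/90% N2. 3H-hypoxanthine was added at 42 h, and cell suppression was taken from scintillation counts of harvested lysates.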

The test system of assay [6] is Plasmodium falciparum. Description: In vitro anti-MDR effect in chloroquine resistant TM91C235 cell lines at 50 ng/ml concentration in the presence of 10 ng/mL chloroquine. It counts as functional. A digest of the protocol:
as §4

In assay [7] the test system is Plasmodium falciparum. The assay can be described thus: In vitro anti-MDR effect in chloroquine and mefloquine resistant TM91C235 cell lines at 50 ng/ml concentration. It counts as functional. The essentials:
(§5)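 TM91C235 P. falciparum in erythrocytes at 0.2% parasitemia and 1% hematocrit, in folate- and PABA-free RPMI-1640 with 10% heat-inactivated human plasma or Albumax. Incubated 66 h at 37 °C under 5% CO2/5% O2/90% N2, with 3H-hypoxanthine added at 42 h. Cells lysed by freezing at -70 °C and harvested; inhibition of isotope incorporation read by scintillation counting.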

The test system of assay [8] is Plasmodium falciparum. Description: In vitro anti-MDR effect in chloroquine and mefloquine resistant TM91C235 cell lines at 500 ng/ml concentration. The class given is functional. A digest of the protocol:
as §5

Assay [9] deals with Plasmodium falciparum. The assay can be described thus: In vitro anti-MDR effect in mefloquine resistant TM91C235 cell lines at 500 ng/ml concentration in the presence of 5 ng/mL mefloquine. It counts as functional. The essentials: (§6)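 Mefloquine was held at 5 ng/mL, combined with test agent. Parasites (TM91C235) were in erythrocytes at 0.2% parasitemia and 1% hematocrit, in folate/PABA-free RPMI-1640 with human plasma or Albumax. Incubation was 66 h at 37 °C in 5% CO2/5% O2/90% N2, with 3H-hypoxanthine added for the last 24 h. Incorporation was counted after freeze-lysis and harvesting.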

In assay [10] the test system is Plasmodium falciparum. The assay can be described thus: In vitro anti-MDR effect in chloroquine resistant TM91C235 cell lines at 500 ng/ml concentration in the presence of 10 ng/mL chloroquine. The class given is functional. The essentials:
as §4

In assay [11] the test system is Plasmodium falciparum. The assay can be described thus: In vitro anti-MDR effect in mefloquine resistant TM91C235 cell lines at 5000 ng/ml concentration in the presence of 5 ng/mL mefloquine. It counts as functional. The essentials: as §6
Assay [12] relates to Plasmodium falciparum. The assay can be described thus: In vitro anti-MDR effect in mefloquine resistant TM91C235 cell lines at 50 ng/ml concentration in the presence of 5 ng/mL mefloquine. It counts as functional. A digest of the protocol:
as §6

For assay [13], the system named is Plasmodium falciparum. Description: In vitro anti-MDR effect in chloroquine and mefloquine resistant TM91C235 cell lines at 5000 ng/ml concentration. The class given is functional. A digest of the protocol:
as §5

Assay [14] is described as follows: as §3. The class given is functional. A digest of the protocol: as §2
A short description of assay [15]: as §1. The class given is functional. The essentials: as §2
Assay [16] concerns Plasmodium falciparum. The assay can be described thus: Fractional inhibitory concentration (FIC) tested against TM91C235 cells, isolate from South east Asia. The class given is functional. A digest of the protocol: as §2
Assay [17] relates to Plasmodium falciparum. The assay can be described thus: Fractional inhibitory concentration (FIC) against Plasmodium falciparum W2 at equimolar (1:1) combination dose with chloroquine. The class given is functional. The essentials:
as §2

On to `c1ccc2c(c1)CCc1ccccc1N2CCCCCCN1CCCC1`, for which the FIC was found to be 0.6 in [1], 0.54 with Plasmodium falciparum [2], 0.57 in the assay with Plasmodium falciparum [3] and 0.92 in assay [4].

Turning to `CN1CCN(CCCCN2c3ccccc3CCc3ccccc32)CC1`, the figures for the FIC (in assay [1]; with Plasmodium falciparum [2]; in the assay with Plasmodium falciparum [3]) were 0.66, 0.54 and 0.52, respectively.

On to `CN(CCCCN1c2ccccc2Sc2ccccc21)Cc1ccccc1`, for which the Suppression worked out at 62% in the assay with Plasmodium falciparum [5]; 14% with Plasmodium falciparum [6]; 13% in the assay with Plasmodium falciparum [7]; 18% in the assay on Plasmodium falciparum [8]; 0% in the assay on Plasmodium falciparum [9]; 27% with Plasmodium falciparum [10]. Further, the results for the Suppression in the assay with Plasmodium falciparum [11], in the assay on Plasmodium falciparum [12] and in the assay with Plasmodium falciparum [13] were 13%, 0% and 35%, respectively.

Regarding `c1ccc2c(c1)CCc1ccccc1N2CCCCN1CCCCC1`, the FIC in assay [1] is listed as 0.36; in the assay on Plasmodium falciparum [2], 0.54; with Plasmodium falciparum [3], 0.45; in assay [4], 0.73.

Regarding `c1ccc(CN(CCCCN2c3ccccc3CCc3ccccc32)Cc2ccccc2)cc1`, the Suppression with Plasmodium falciparum [5] was 13%; in the assay with Plasmodium falciparum [6], 6%; in the assay with Plasmodium falciparum [7] it was 11%; with Plasmodium falciparum [8], 17%; with Plasmodium falciparum [9], 22%; in the assay on Plasmodium falciparum [10] it was 8%. In addition, the Suppression was found to be 19% with Plasmodium falciparum [11], 14% with Plasmodium falciparum [12] and 13% in the assay with Plasmodium falciparum [13].

In the case of `c1ccc2c(c1)CCc1ccccc1N2CCCCN1CCCC1`, the Suppression worked out at 100% in the assay on Plasmodium falciparum [5]; 99% in the assay with Plasmodium falciparum [6]; 58% in the assay with Plasmodium falciparum [7]; 98% in the assay on Plasmodium falciparum [8]; 96% in the assay with Plasmodium falciparum [9]; 100% in the assay with Plasmodium falciparum [10]. Further, the Suppression in the assay on Plasmodium falciparum [11] worked out at 100%; in the assay with Plasmodium falciparum [12], 64%; in the assay on Plasmodium falciparum [13], 100%. The FIC in assay [1] stood at 0.51; with Plasmodium falciparum [2], 0.42; in the assay with Plasmodium falciparum [3], 0.32; in [4] it was 0.66.

Turning to `c1ccc2c(c1)Sc1ccccc1N2CCCCN1CCCC1`, the Suppression in the assay on Plasmodium falciparum [5] was determined as 100%; in the assay with Plasmodium falciparum [6] it was 99%; in the assay with Plasmodium falciparum [7] it was 38%; in the assay on Plasmodium falciparum [8] it was 70%; with Plasmodium falciparum [9], 67%; in the assay on Plasmodium falciparum [10], 99%. The figures for the Suppression in the assay with Plasmodium falciparum [11], with Plasmodium falciparum [12] and in the assay with Plasmodium falciparum [13] were 95%, 33% and 96%, respectively. Further, the FIC in assay [1] turned out to be 0.51; in the assay with Plasmodium falciparum [2], 0.25; in the assay with Plasmodium falciparum [3], 0.21; in assay [4] it was 0.5.

Turning to `CCN(CC)CCCCCN1c2ccccc2CCc2ccccc21`, the FIC in assay [1] was found to be 0.36; in the assay on Plasmodium falciparum [2] it was 0.48; in the assay with Plasmodium falciparum [3], 0.44; in assay [4], 0.82.

Turning to `CN1CCN(CCCCN2c3ccccc3Sc3ccccc32)CC1`, the FIC in assay [1] turned out to be 0.49; in the assay with Plasmodium falciparum [2], 0.48; in the assay with Plasmodium falciparum [3], 0.4; in assay [4], 0.98.

Take `COc1ccc(CCN(C)CCCC(C#N)(c2ccc(OC)c(OC)c2)C(C)C)cc1OC` (centres undefined) [VERAPAMIL]: the FIC in assay [14] is 0.61; in the assay on Plasmodium falciparum [3], 0.51; in assay [15] it was 0.63.

`c1ccc2c(c1)CCc1ccccc1N2CCCCCN1CCCC1`: the FIC in assay [1] was determined as 0.37; with Plasmodium falciparum [2], 0.55; in the assay on Plasmodium falciparum [3], 0.48; in [4], 0.59.

Turning to `CCN(CC)CCCCCCN1c2ccccc2CCc2ccccc21`, the FIC in [1] turned out to be 0.72; in the assay with Plasmodium falciparum [2], 0.59; in the assay with Plasmodium falciparum [3] it was 0.48.

`C1=Cc2ccccc2N(CCCCN2CCCC2)c2ccccc21`: the FIC in [1] is on record as 0.59; with Plasmodium falciparum [2], 0.49; in the assay with Plasmodium falciparum [3] it was 0.33; in assay [4] it was 0.74.

For the molecule `c1ccc2c(c1)Sc1ccccc1N2CCCCN1CCCCC1`, the FIC in assay [1] stood at 0.68; in the assay on Plasmodium falciparum [2], 0.52; with Plasmodium falciparum [3], 0.49; in [4] it was 0.83.

For `c1ccc2c(c1)CCc1ccccc1N2CCCCN1CCOCC1`, the FIC in [1] stood at 0.89; in the assay on Plasmodium falciparum [2] it was 0.54; in the assay on Plasmodium falciparum [3], 0.31; in assay [4] it was 0.78.

As for `CN(C)CCCCN1c2ccccc2Sc2ccccc21`, the Suppression is recorded as 100% in the assay with Plasmodium falciparum [5]; 30% with Plasmodium falciparum [6]; 17% in the assay with Plasmodium falciparum [7]; 27% in the assay with Plasmodium falciparum [8]; 31% with Plasmodium falciparum [9]; 97% in the assay with Plasmodium falciparum [10]. Further, the results for the Suppression in the assay with Plasmodium falciparum [11], with Plasmodium falciparum [12] and with Plasmodium falciparum [13] were 92%, 2% and 92%, respectively. Moreover, the figures for the FIC (in the assay with Plasmodium falciparum [16]; with Plasmodium falciparum [17]; in assay [15]) were 0.28, 0.23 and 0.51, respectively.

Take `CCN(CC)CCCCN1c2ccccc2C=Cc2ccccc21`: the FIC in [1] is reported as 0.39; with Plasmodium falciparum [2] it was 0.33; in the assay on Plasmodium falciparum [3], 0.53; in assay [4] it was 0.6.

Regarding `CCN(CC)CCCCN1c2ccccc2CCc2ccccc21`, the Suppression with Plasmodium falciparum [5] was 100%; in the assay with Plasmodium falciparum [6], 99%; with Plasmodium falciparum [7] it was 62%; with Plasmodium falciparum [8] it was 95%; in the assay with Plasmodium falciparum [9], 95%; with Plasmodium falciparum [10], 100%. In addition, the Suppression in the assay on Plasmodium falciparum [11] was 100%; with Plasmodium falciparum [12] it was 64%; in the assay on Plasmodium falciparum [13], 100%. The FIC in [1] was 0.57; in the assay on Plasmodium falciparum [2], 0.41; in the assay with Plasmodium falciparum [3], 0.39; in assay [4], 0.57.

For `c1ccc(CN(CCCCN2c3ccccc3Sc3ccccc32)Cc2ccccc2)cc1`, the Suppression in the assay on Plasmodium falciparum [5] was 25%; with Plasmodium falciparum [6], 12%; in the assay with Plasmodium falciparum [7], 7%; in the assay on Plasmodium falciparum [8], 10%; in the assay on Plasmodium falciparum [9] it was 3%; in the assay with Plasmodium falciparum [10] it was 16%. Further, the Suppression is listed as 9% in the assay on Plasmodium falciparum [11], 0% with Plasmodium falciparum [12] and 22% in the assay on Plasmodium falciparum [13].

As for `CN(CCCCN1c2ccccc2CCc2ccccc21)Cc1ccccc1`, the Suppression came out at 33% with Plasmodium falciparum [5]; 10% with Plasmodium falciparum [6]; 30% in the assay with Plasmodium falciparum [7]; 32% in the assay on Plasmodium falciparum [8]; 22% in the assay on Plasmodium falciparum [9]; 20% in the assay on Plasmodium falciparum [10]. The figures for the Suppression in the assay with Plasmodium falciparum [11], in the assay with Plasmodium falciparum [12] and with Plasmodium falciparum [13] were 41%, 20% and 60%, respectively.

Turning to `c1ccc2c(c1)Sc1ccccc1N2CCCCN1CCOCC1`, the FIC in assay [1] is 0.37; in the assay with Plasmodium falciparum [2], 0.32; in the assay on Plasmodium falciparum [3] it was 0.39; in assay [4], 0.81.

Regarding `CN(C)CCCCN1c2ccccc2CCc2ccccc21`, the Suppression in the assay with Plasmodium falciparum [5] turned out to be 100%; with Plasmodium falciparum [6] it was 99%; in the assay on Plasmodium falciparum [7], 59%; with Plasmodium falciparum [8] it was 73%; in the assay with Plasmodium falciparum [9], 70%; in the assay with Plasmodium falciparum [10] it was 99%. Also, the Suppression in the assay with Plasmodium falciparum [11] turned out to be 95%; with Plasmodium falciparum [12] it was 43%; in the assay on Plasmodium falciparum [13], 96%. The FIC in assay [1] came out at 0.52; with Plasmodium falciparum [2], 0.26; in the assay with Plasmodium falciparum [3], 0.23; in [4], 0.62.

These data come from ChEMBL document CHEMBL1135479, “Design, synthesis, and evaluation of new chemosensitizers in multi-drug-resistant Plasmodium falciparum” (2002).
